Results: ChEMBL document CHEMBL1140072, “Discovery of novel and cardioselective diltiazem-like calcium channel blockers via virtual screening” (J Med Chem, 2008)

Columns and labels:
Ileum [1] = test: Vasorelaxant activity in K+-depolarized guinea pig ileum longitudinal smooth muscle assessed as inhibition of calcium-induced contraction; format: functional, tissue-based; details: Cavia porcellus
[2] = Negative chronotropic activity in guinea pig spontaneously beating right atrium assessed as decrease in atrial rate at 100 uM relative to control; set-up: scale not given: the % may be the effect or the level left
[3] = Negative inotropic activity in guinea pig left atrium assessed as decrease in atrial tension at 50 uM relative to control; format: functional, tissue-based, Cavia porcellus, Cardiac atrium; set-up: scale not given: the % may be the effect or the level left
[4] = Negative inotropic activity in guinea pig left atrium assessed as decrease in atrial tension relative to control; format: functional, tissue-based; details: Cavia porcellus, Cardiac atrium
Aorta [5] = test: Vasorelaxant activity in K+-depolarized guinea pig aorta assessed as inhibition of calcium-induced contraction at 100 uM; format: functional; details: Cavia porcellus
Ileum [6] = test: Vasorelaxant activity in K+-depolarized guinea pig ileum longitudinal smooth muscle assessed as inhibition of calcium-induced contraction at 50 uM; format: functional; details: Cavia porcellus
[7] = Negative chronotropic activity in guinea pig spontaneously beating right atrium assessed as decrease in atrial rate at 100 uM relative to control; format: functional, tissue-based, Cavia porcellus, Cardiac atrium; set-up: scale not given: the % may be the effect or the level left
[8] = biological target: Voltage-gated L-type calcium channel (Rattus norvegicus, UniProt P22002+Q02485+P27732); test: Displacement of [3H]diltiazem from L-type calcium channel in Sprague-Dawley rat cardiac myocytes; format: cell-based
Procedure, shortened: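 Rat cardiomyocyte preparation. [3H]diltiazem at 5 nM is incubated with test compound at increasing concentrations from 0.1 nM to 100 µM. The readout is the inhibition of [3H]diltiazem binding to the benzothiazepine site.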

[9] = Negative inotropic activity in guinea pig left atrium assessed as decrease in atrial tension at 100 uM relative to control; format: functional, tissue-based, Cavia porcellus, Cardiac atrium; set-up: scale not given: the % may be the effect or the level left
Ileum [10] = test: Vasorelaxant activity in K+-depolarized guinea pig ileum longitudinal smooth muscle assessed as inhibition of calcium-induced contraction at 100 uM; format: functional; details: Cavia porcellus
[11] = Negative inotropic activity in guinea pig left atrium assessed as decrease in atrial tension at 1 uM relative to control; format: functional, Cavia porcellus, Cardiac atrium; set-up: scale not given: the % may be the effect or the level left
[12] = Negative chronotropic activity in guinea pig spontaneously beating right atrium assessed as decrease in atrial rate at 10 uM relative to control; format: functional, Cavia porcellus, Cardiac atrium; set-up: scale not given: the % may be the effect or the level left
[13] = Negative inotropic activity in guinea pig left atrium assessed as decrease in atrial tension at 5 uM relative to control; format: functional, Cavia porcellus, Cardiac atrium; set-up: scale not given: the % may be the effect or the level left
[14] = Dissociation constant, pKa of the compound; format: physicochemical
Procedure, shortened: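 pKa values are calculated in silico, not measured experimentally.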

[15] = Negative inotropic activity in guinea pig left atrium assessed as decrease in atrial tension at 10 uM relative to control; format: functional, Cavia porcellus, Cardiac atrium; set-up: scale not given: the % may be the effect or the level left
Aorta [16] = test: Vasorelaxant activity in K+-depolarized guinea pig aorta assessed as inhibition of calcium-induced contraction at 50 uM; format: functional; details: Cavia porcellus
Ileum [17] = test: Vasorelaxant activity in K+-depolarized guinea pig ileum longitudinal smooth muscle assessed as inhibition of calcium-induced contraction at 10 uM; format: functional; details: Cavia porcellus
L-type calcium channel = L-type calcium channel (Rattus norvegicus, UniProt P22002+P27732+Q02485); test: Displacement of [3H]diltiazem from L-type calcium channel in Sprague-Dawley rat cardiac myocytes at 10 uM; format: cell-based; details: probe [3H]diltiazem, read-out: Activity
Ileum [18] = test: Vasorelaxant activity in K+-depolarized guinea pig ileum longitudinal smooth muscle assessed as inhibition of calcium-induced contraction at 1 uM; format: functional; details: Cavia porcellus
[19] = Negative chronotropic activity in guinea pig spontaneously beating right atrium assessed as decrease in atrial rate at 5 uM relative to control; format: functional, Cavia porcellus, Cardiac atrium; set-up: scale not given: the % may be the effect or the level left

SMILES | IC50 (Ileum [1]) [nM] | EC50 [4] [nM] | inhibition at 100 µM (Aorta [5]) [%] | Activity [7] [%] | Activity [9] [%] | inhibition at 100 µM (Ileum [10]) [%] | also measured
CCc1c(C)cc(C)cc1OC[C@@H](O)CNC(C)C |  | 3590 | 30 | 40 |  |  | Activity [3]: 76%
COc1ccc(CN(CCN(C)C)c2ccccn2)cc1 [PYRILAMINE] |  | 6260 | 23 | 47 | 81 |  | 
Cc1ccccc1CC(=O)c1ccc(O)c(CN(C)C)c1O |  | 840 | 4 |  |  |  | Activity [2]: 48%; Activity [13]: 78%; pKa [14]: 10.7
COc1cc2c(cc1OC)[C@H]1CC(=O)[C@H]3CCC[C@H]3N1CC2 |  | 2170 | 3 | 4 | 64 |  | 
CC(C)NC[C@@H](O)COc1cccc2ccccc12 [DEXPROPRANOLOL] |  |  | 36 |  |  | 74 | Activity [2]: 26%; Activity [3]: 92%
CCOc1ccc(NC(=O)CCN(CC)CC)cc1 |  | 1050 | 11 | 30 | 79 |  | 
CN(Cc1ccccc1)Cc1ccnc(Br)c1O | 3280 | 1110 | 2 | 6 | 70 |  | inhibition at 50 µM (Ileum [6]): 57%
Cc1cc(C(C)(C)C)cc(C)c1NC(=O)CN1CCOCC1 |  | 840 | 26 | 29 |  |  | Activity [15]: 87%
COc1ccccc1NC(=O)OCC1CCCCN1C (configuration not stated) | 18400 | 970 | 10 | 17 | 87 | 73 | 
COc1ccc([C@@H]2Sc3ccccc3N(CCN(C)C)C(=O)[C@@H]2OC(C)=O)cc1 [DILTIAZEM] | 110 | 790 | 88 |  |  |  | Activity [15]: 78%; EC30 [4]: 70 nM; IC50 [4]: 2600 nM; inhibition at 1 µM (Ileum [18]): 98%; Activity [19]: 94%

Continued, in another order:

IC50 (Ileum [1]) [nM] | EC50 [4] [nM] | SMILES | inhibition at 100 µM (Aorta [5]) [%] | Activity [7] [%] | Activity [9] [%] | inhibition at 100 µM (Ileum [10]) [%] | also measured
14100 | 310 | O=S(=O)(c1ccc(Cl)cc1)N(C1CCNCC1)C1CC1 | 19 |  |  |  | Activity [2]: 64%; Activity [3]: 76%; inhibition at 50 µM (Ileum [6]): 89%
9340 | 250 | CN(C)CCOC(c1ccc(Cl)cc1)c1ccccn1 (configuration not stated) [CARBINOXAMINE] | 28 | 48 | 76 |  | EC30 [4]: 480 nM; inhibition at 50 µM (Ileum [6]): 62%; Ki [8]: 1080 nM
 | 70 | CCO[C@]1(c2ccc(Br)cc2)SC=C(C)n2c1noc2=O | 11 |  |  | 3 | Activity [11]: 58%; Activity [12]: 16%
20200 | 350 | CN(C)CCNC(=O)c1cc2ccccc2cc1O | 13 | 35 | 90 | 61 | Ki [8]: 450 nM
20300 | 300 | CN(C)CCNc1cc(-c2cccnc2)nc2ccccc12 | 5 | 4 |  | 72 | Activity [13]: 76%
16500 | 730 | CC(C)(CNC(=S)Nc1ccccc1)N1CCOCC1 | 20 | 10 | 94 | 76 | 
 | 520 | O=C(COc1ccccc1Cl)N1CCNCC1 | 1 | 3 |  |  | Activity [3]: 60%
 | 430 | O=S(=O)(c1cccc2c(Cl)cccc12)N1CCCNCC1 |  |  | 98 |  | Activity [2]: 46%; inhibition at 50 µM (Aorta [16]): 43%; inhibition at 10 µM (Ileum [17]): 40%
 | 250 | CCN(CC)CCOc1ccc2ccc(=O)oc2c1 | 14 | 28 |  | 22 | Activity [15]: 67%
 | 450 | CN1CCN(S(=O)(=O)c2cccc3cccnc23)CC1 | 18 |  |  | 28 | Activity [2]: 19%; Activity [15]: 84%; inhibition at 10 µM (L-type calcium channel): 60%
 | 340 | COc1ccc(Cl)cc1NC(=O)N1CCN(C)CC1 | 7 | 10 |  | 44 | Activity [3]: 67%
